Assays:
hRECs [1] = assay: Cell entry and localization in hRECs; format: cell-based, human; conditions: 1 μM, 2 h incubation, HG medium, 37 °C; confocal microscopy; Fig. 1D
Procedure, shortened: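 Passage-6 hRECs spent 24 h in high-glucose medium at 37 °C, then 2 h with 1 μM test peptide, TTR homotetramer or scrambled peptide. Cells were PBS-washed, fixed (4% PFA, 20 min), permeabilized (0.1% Triton X-100) and stained overnight at 4 °C with anti-hnRNPA2B1, anti-TTR or anti-His-tag. Alexa Fluor 488/594 secondaries and Hoechst 33342 were used; imaging was confocal.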

hRECs [2] = assay: EdU DNA synthesis assay; format: cell-based, human; conditions: high glucose (25 mM), 1 μM, n = 5; Fig. 2A, B
Procedure, shortened: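 hRECs (passages 5–6; 3000 cells/mL) were kept in 25 mM glucose medium with 1 μM test peptide or TTR homotetramer, with low-glucose and mannitol controls. DNA synthesis was detected with an EdU labeling kit by confocal imaging, nuclei counterstained with Hoechst 33342; n = 5.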

hRECs [3] = assay: CCK-8 proliferation assay; format: cell-based, human; conditions: 1 μM, 5 days
Procedure, shortened: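 hRECs (passages 5–6; 3000 cells/mL) were grown in 25 mM glucose medium with 1 μM test peptide or TTR homotetramer, with 5.5 mM glucose and mannitol osmotic controls. Proliferation was read by CCK-8 after 5 days of culture; n = 5.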

hRECs [4] = assay: Apoptosis; format: cell-based, human; conditions: Annexin V flow cytometry; hyperglycemia; Fig. S7
Procedure, shortened: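 hRECs (passages 5–6) were seeded at 3000 cells/mL and grown 120 h in low-glucose (5.5 mM), high-glucose (25 mM) or low-glucose + 20 mM mannitol (osmotic control) medium. TTR homotetramer (1 μM) or test peptide (1 μM) was added to the high-glucose medium. Apoptosis was measured by FITC Annexin V staining and flow cytometry.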

hRECs [5] = assay: Wound healing assay; format: cell-based, human; conditions: high glucose, 1 μM, 24 h, n = 5; Fig. 3B, C
Procedure, shortened: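 Wound-healing kit assay on hRECs (passages 5–6) in high-glucose (25 mM) phenol red-free DMEM containing 1 μM test compound. Low glucose (5.5 mM) and mannitol (20 mM) osmotic controls included. Closure followed over 24 h; n = 5; mean ± SD, one-way ANOVA with LSD post hoc test.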

hRECs [6] = assay: Tube formation assay; format: cell-based, human; conditions: high glucose, 1 μM, basement membrane matrix, 4 h, n = 5; Fig. 3D, E
Procedure, shortened: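 hRECs (passages 5–6) in 25 mM glucose medium with 1 μM test peptide or TTR homotetramer, plus low-glucose and mannitol osmotic controls, were plated on basement membrane matrix. Tube formation was then assessed.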

STAT4 mRNA = assay: qPCR in hRECs; format: cell-based, human; conditions: high glucose, 1 μM, n = 5, Fig. 4A
Procedure, shortened: (§1)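 hRECs (passages 5–6) cultured 120 h in high-glucose (25 mM) medium with 1 μM test compound, alongside low-glucose and mannitol osmotic controls. Total RNA extracted and measured by qPCR: STAT4 mRNA normalised to GAPDH; hsa-miR-223-3p against a cel-miR-39-3p spike-in control. n = 5; mean ± SD; one-way ANOVA with LSD test.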

hsa-miR-223-3p = assay: qPCR in hRECs; format: cell-based, human; conditions: high glucose, 1 μM, n = 5, Fig. 4B
Procedure, shortened: as §1

FBXW7 mRNA = assay: qPCR in hRECs; format: cell-based, human; conditions: high glucose, 1 μM, n = 5, Fig. 4C
Procedure, shortened: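 Total RNA came from hRECs grown 120 h in low-glucose, 25 mM high-glucose or mannitol control medium, with 1 μM test peptide or TTR homotetramer in high glucose. FBXW7 mRNA was quantified by qPCR with GAPDH as reference.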

STAT4 [7] = assay: Western blot in hRECs; format: cell-based, human; conditions: high glucose (increased by HG), 1 μM, n = 3; Fig. 4D, E
Procedure, shortened: (§2)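 hRECs (passages 5–6; 3000 cells/mL) were cultured 120 h in 5.5 mM glucose, 25 mM glucose or mannitol control medium, with 1 μM test peptide or TTR homotetramer added to high glucose. Lysis was in RIPA with protease/phosphatase inhibitors. Lysates were resolved on 10% SDS–PAGE, transferred to PVDF, blocked in 5% milk, probed and developed by ECL.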

p-STAT4 [8] = assay: Western blot in hRECs; format: cell-based, human; conditions: high glucose (increased by HG), 1 μM, n = 3; Fig. 4D, E
Procedure, shortened: as §2

FBXW7 [9] = assay: Western blot in hRECs; format: cell-based, human; conditions: high glucose (decreased by HG), 1 μM, n = 3; Fig. 4D, F
Procedure, shortened: as §2

Notch 1 [10] = assay: Western blot in hRECs; format: cell-based, human; conditions: high glucose (increased by HG), 1 μM, n = 3; Fig. 4D, G
Procedure, shortened: as §2

p-AKT [11] = assay: Western blot in hRECs; format: cell-based, human; conditions: high glucose (increased by HG), 1 μM, n = 3; Fig. 4D, H
Procedure, shortened: as §2

p-mTOR [12] = assay: Western blot in hRECs; format: cell-based, human; conditions: high glucose (increased by HG), 1 μM, n = 3; Fig. 4D, I
Procedure, shortened: as §2

VEGFA [13] = assay: Western blot in hRECs; format: cell-based, human; conditions: high glucose (enhanced by HG), n = 3; Fig. S8A, C
[14] = Kidney and liver pathological indexes; format: in vivo, rat (Sprague–Dawley); conditions: serum, STZ rats (raised vs normal), intravitreal AAV9
Procedure, shortened: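 STZ-diabetic male SD rats were given intravitreal AAV9 every 8 weeks (5 μL, 1 × 10^12 vg/mL) or saline. Serum ALT, AST and ALP activities and BUN and creatinine concentrations were measured on an automatic biochemical analyzer.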

hRECs [15] = conditions: high-glucose environment; ref [33], [34]; cited from earlier work
hnRNPA2B1 = conditions: ref [33], [34]; cited from earlier work
fibronectin = assay: Immunohistochemistry of rat retina; format: in vivo, rat (Sprague–Dawley); conditions: vs STZ and STZ + NC; intravitreal AAV9, 16 weeks, n = 3; Fig. 6B
Procedure, shortened: (§3)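 In the STZ-induced DR model in male SD rats, animals received intravitreal AAV9 (5 μL, 1 × 10^12 vg/mL, every 8 weeks; saline control; n = 8/group). At 16 weeks, eyeballs were paraffin-embedded and cut at 5 μm. Immunohistochemistry for fibronectin or PCNA followed, with relative positivity ratio quantified; n = 3.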

PCNA = assay: Immunohistochemistry of rat retina; format: in vivo, rat (Sprague–Dawley); conditions: vs STZ and STZ + NC; intravitreal AAV9, 16 weeks, n = 3; Fig. 6C
Procedure, shortened: as §3

HIF-1α [16] = assay: Immunohistochemistry of rat retina; format: in vivo, rat (Sprague–Dawley); conditions: intravitreal AAV9, 16 weeks, n = 3; Fig. 6D
Procedure, shortened: (§4)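 Male Sprague–Dawley rats, 6–8 weeks old, with STZ-induced diabetic retinopathy. Under intraperitoneal ketamine (80 μg/g) and xylazine (4 μg/g), rats received 5 μL intravitreal AAV9 (1 × 10^12 vg/mL) carrying the test sequence every 8 weeks; saline as control; n = 8 rats per group. At 16 weeks, eyes were paraffin-embedded, cut at 5 μm and immunostained. Relative positivity ratio scored; mean ± SD.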

VEGFA [17] = assay: Immunohistochemistry of rat retina; format: in vivo, rat (Sprague–Dawley); conditions: intravitreal AAV9, 16 weeks, n = 3; Fig. 6E
Procedure, shortened: as §4

rno-miR-223-3p = assay: qPCR in rat retina; format: in vivo, rat (Sprague–Dawley); conditions: increased by STZ; intravitreal AAV9, n = 3; Fig. 8A
STAT4 [18] = assay: Western blot of rat retinal tissue; format: in vivo, rat (Sprague–Dawley); conditions: increased by STZ; intravitreal AAV9, n = 3; Fig. 8C
p-STAT4 [19] = assay: Western blot of rat retinal tissue; format: in vivo, rat (Sprague–Dawley); conditions: increased by STZ; intravitreal AAV9, n = 3; Fig. 8C
FBXW7 [20] = assay: Western blot of rat retinal tissue; format: in vivo, rat (Sprague–Dawley); conditions: decreased by STZ; intravitreal AAV9, n = 3; Fig. 8D
Notch 1 [21] = assay: Western blot of rat retinal tissue; format: in vivo, rat (Sprague–Dawley); conditions: increased by STZ; intravitreal AAV9, n = 3; Fig. 8E
p-AKT [22] = assay: Western blot of rat retinal tissue; format: in vivo, rat (Sprague–Dawley); conditions: increased by STZ; intravitreal AAV9, n = 3; Fig. 8F
p-mTOR [23] = assay: Western blot of rat retinal tissue; format: in vivo, rat (Sprague–Dawley); conditions: increased by STZ; intravitreal AAV9, n = 3; Fig. 8G
HIF-1α [24] = assay: Western blot of rat retina; format: in vivo, rat (Sprague–Dawley); conditions: intravitreal AAV9, n = 3; Fig. S13B
Procedure, shortened: (§5)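 STZ-diabetic male Sprague–Dawley rats (6–8 weeks) were given intravitreal AAV9 (5 μL, 1 × 10^12 vg/mL) every 8 weeks, with saline controls. Retinal protein was extracted in RIPA with protease and phosphatase inhibitors, run on 10% SDS–PAGE and transferred to PVDF. Membranes were blocked in 5% skimmed milk, probed with primary then secondary antibody, and developed by ECL.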

VEGFA [25] = assay: Western blot of rat retina; format: in vivo, rat (Sprague–Dawley); conditions: intravitreal AAV9, n = 3; Fig. S13C
Procedure, shortened: as §5

## transthyretin [TTR]
hRECs [1]
  cellular localization: mainly accumulated in the nucleus and their signals overlapped with that of hnRNPA2B1
hRECs [2]
  DNA synthesis (EdU): significantly reversed this trend
hRECs [3]; high glucose (25 mM), n = 5, Fig. 2C
  proliferation (CCK-8), high glucose: significantly abrogated
hRECs [3]; low glucose (5.5 mM), Fig. S6
  proliferation (CCK-8), low glucose: neither TTR nor the THIPs inhibited hREC proliferation
hRECs [4]
  apoptosis: not significantly influenced
hRECs [5]
  wound healing: significantly inhibited the accelerated hREC healing
hRECs [6]
  tube length (tube formation): reversed by TTR and the THIPs
STAT4 mRNA
  STAT4 expression level: reversed in the presence of TTR or the THIPs
hsa-miR-223-3p
  hsa-miR-223-3p expression level: reversed in the presence of TTR or the THIPs
FBXW7 mRNA
  FBXW7 expression level: this trend was reversed
STAT4 [7]
  STAT4 protein level: significantly reversed
p-STAT4 [8]
  p-STAT4 protein level: significantly reversed
FBXW7 [9]
  FBXW7 protein level: significantly reversed
Notch 1 [10]
  Notch 1 protein level: significantly reversed
p-AKT [11]
  p-AKT protein level: significantly reversed
p-mTOR [12]
  p-mTOR protein level: significantly reversed
VEGFA [13]
  VEGFA level: neither the THIPs nor TTR could reverse this effect
[14]; Fig. S12D
  ALT activity: could not be affected by TTR or THIP-4
[14]; Fig. S12E
  AST activity: could not be affected by TTR or THIP-4
[14]; Fig. S12F
  ALP activity: could not be affected by TTR or THIP-4
hRECs [15]
  neovascularization of hRECs: inhibits the neovascularization of hRECs in a high-glucose environment
hnRNPA2B1
  level of hnRNPA2B1: could not affect the level of hnRNPA2B1

## TTR overexpression: Rat TTR (GenBank: AAH86946.1) cloned into the pAAV-MCS vector and packaged in AAV9, intravitreal
fibronectin
  fibronectin positivity ratio: lower
PCNA
  PCNA positivity ratio: lower
HIF-1α [16]
  HIF-1α level (IHC): neither THIP-4 administration nor TTR overexpression affected the levels
VEGFA [17]
  VEGFA level (IHC): neither THIP-4 administration nor TTR overexpression affected the levels
rno-miR-223-3p
  rno-miR-223-3p expression: reversed
STAT4 [18]
  STAT4 protein level: significantly reversed
p-STAT4 [19]
  p-STAT4 protein level: significantly reversed
FBXW7 [20]
  FBXW7 protein level: significantly reversed
Notch 1 [21]
  Notch 1 protein level: significantly reversed
p-AKT [22]
  p-AKT protein level: significantly reversed
p-mTOR [23]
  p-mTOR protein level: significantly reversed
HIF-1α [24]
  HIF-1α level (western blot): neither THIP-4 administration nor elevated TTR expression affected the levels
VEGFA [25]
  VEGFA level (western blot): neither THIP-4 administration nor elevated TTR expression affected the levels

Source: publication PMC12008863 (Journal of Translational Medicine, 2025)
